Sampled rows, rich in hits. Any-hit rate of the full collection: about 29%.
CYP2C9 inhib: inhibitors of human CYP2C9; CYP2C9 Supersomes, luciferin-H conversion, luminescence; 96,000 compounds, 20% hits; AID 777; inhibition, % at 5 µM;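 active = blocking of liver enzyme CYP2C9 beyond about 50% at 5 µM, limit read from the data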
Target sequence (P11712 whole entry, looked up): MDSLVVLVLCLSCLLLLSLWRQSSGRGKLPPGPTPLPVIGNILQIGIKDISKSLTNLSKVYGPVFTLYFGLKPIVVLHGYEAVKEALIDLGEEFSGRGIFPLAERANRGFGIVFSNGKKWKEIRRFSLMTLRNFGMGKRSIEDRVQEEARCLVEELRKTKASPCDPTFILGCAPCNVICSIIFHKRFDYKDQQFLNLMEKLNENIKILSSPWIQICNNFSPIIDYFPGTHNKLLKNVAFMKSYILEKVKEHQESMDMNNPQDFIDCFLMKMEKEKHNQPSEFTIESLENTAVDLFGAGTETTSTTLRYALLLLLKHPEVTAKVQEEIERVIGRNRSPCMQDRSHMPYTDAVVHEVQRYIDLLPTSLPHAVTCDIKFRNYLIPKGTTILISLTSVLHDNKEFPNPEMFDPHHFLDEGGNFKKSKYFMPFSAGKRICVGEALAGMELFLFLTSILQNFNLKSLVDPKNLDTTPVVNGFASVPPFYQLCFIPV
CYP2C19 inhib: human CYP2C19 inhibition. P33261. CYP2C19 Supersomes, luciferin-H EGE luminescence, 30 min. inhibition, % at 5 µM. 96,000 compounds, 21% hits. AID 778;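 active = CYP2C19 inhibition above a set limit at 5 µM in the primary screen, cut at about 50% in these data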;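 also: plate controls were negative control wells for no effect and 2.5 mM tranylcypromine positive control for full effect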
Ecoli WT expand: blocks growth of wild type E. coli BW25113; 98,000 compounds, 0.15% hits; OD600 absorbance; growth inhibition, % at 100 µM;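 active = growth inhibition above about 50% at one test dose, limit read from the data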;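 also: growth measured after 20 h incubation at 37 °C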
CYP2C19 activ: cytochrome P450 2C19 (human) activation | P33261 | recombinant CYP2C19, luciferin-H EGE luminescence; hits give high values; 0 = fully inhibited enzyme, 1 = untreated enzyme | activation factor at 5 µM | 96,000 tested, under 10 active;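 active = activation factor of at least 2 at 5 µM in the primary screen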;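 also: 0 = wells with 2.5 mM tranylcypromine and 1 = vehicle-only wells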
tolC growth inh: growth inhibitors of E. coli BW25113 tolC mutant. AID 573. 65,000 compounds, 2.2% hits. OD615. growth inhibition, % at 10 µM (by protocol);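 active = growth inhibition at or above a cutoff equal to the mean over every tested compound plus 3 SD, cut at about 60% in these data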;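 also: growth measured after 20 h incubation at 37 °C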
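Test system: tolC-deleted E. coli BW25113 | Medium: LB with kanamycin 50 µg/mL | Compound dosing: Single concentration, 10 µM final per compound | Schedule: 37 °C, 20 h exposure | Measured by: OD at 615 nm | Evaluation: Percent growth inhibition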
CYP2C9 act: activators of human CYP2C9; P11712; recombinant CYP2C9, luciferin-H conversion, luminescence; hits give high values; factor 1 = untreated enzyme, 0 = blocked; activation factor at 5 µM; 96,000 compounds, 1.4% hits;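 active = activation factor of 2 or more for CYP2C9 at a 5 µM dose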;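 also: 0 = sulfaphenazole-blocked wells and 1 = vehicle-only wells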
* hit, by the source's call; . = no result shown.

SMILES	CYP2C9 inhib	CYP2C19 inhib	Ecoli WT expand	CYP2C19 activ	tolC growth inh	CYP2C9 act
O=S(=O)(c1cccs1)N1CN(CC2CCCO2)c2nc3ccccc3nc21 (stereo unspecified)	28	32	6	0.7	19	0.7
Cc1ncc([N+](=O)[O-])n1CCO	.	.	.	.	10	.
CC(C)OC(=O)CSc1nnc(-c2cnccn2)n1-c1ccccc1	.	.	5	.	-5	.
CC(C)(C)NS(=O)(=O)c1ccc(OCC(=O)NCCC2=CCCCC2)cc1	84*	85*	6	0.1	.	0.2
CCCCCn1c(SCC(=O)OCC)nc2cc(C(=O)NCc3ccco3)ccc2c1=O	34	42	-2	0.6	-1	0.7
CCn1c(-c2cccnc2Cl)nc2cc(Cl)c(Cl)cc21	67*	50	7	0.5	.	0.3
CN(C(=O)c1ccccc1Cl)C1CCCCC1	37	75*	5	0.2	9	0.6
COC(=O)C1ON2OC(C(=O)OC)C(C(=O)OC)C2C1CC(C)=O (stereo unspecified)	2	-2	1	1	-11	1
CCCOC(=O)c1ccc(Oc2c(-c3ccc(OC)cc3O)n[nH]c2C)cc1	83*	46	2	0.5	55	0.2
Cc1ncoc1C(=O)Nc1ccccc1-c1ccccc1	30	16	-3	0.8	-6	0.7
CCc1nc2ccc(C)cc2c(C(=O)NC2CCCCC2C)c1C (stereo unspecified)	71*	21	2	0.8	.	0.3
Cn1nnc2sc3c(c2c1=O)CCCC3	7	14	2	0.9	.	0.9
CCn1c(O)c(/C=N/n2cnnc2)sc1=S	54*	62*	-6	0.4	-27	0.5
COc1ccc2c(c1)C=C(C(=O)NCc1ccc(Cl)cc1)CO2	62*	53*	-1	0.5	.	0.4
O=C(C1c2ccccc2Oc2ccccc21)N1CCN(c2ccc(Cl)cc2)CC1	85*	94*	-24	0.1	.	0.2
O=S(=O)(Nc1ccc(F)cc1)N1CCCCCC1	67*	99*	-3	0	6	0.3
CC(=O)NCCn1c(SCc2ccccc2C)nc2ccccc2c1=O	98*	79*	3	0.2	.	0
N#CC1=C(SCc2ccccc2)NC2=C(C(=O)CCC2)C1c1ccc2c(c1)OCO2 (stereo unspecified)	43	40	4	0.6	18	0.6
CCOC(=O)c1cc2c(C(F)(F)F)cc(-c3cccnc3)nc2o1	17	12	3	0.9	3	0.8
CN(C)CCNC(=O)C(C(=O)c1ccc(F)cc1)n1ccccc1=O (stereo unspecified)	8	11	-18	0.9	0	0.9
CCN(CC)S(=O)(=O)c1ccc2c(c1)nc(CCC(=O)Nc1ccccc1Cc1ccccc1)n2CC	100*	77*	-5	0.2	.	0
c1ccc(CSc2ncnc3c2cnn3Cc2ccccc2)cc1	19	12	3	0.9	.	0.8
Cn1c(-c2ccc3ccccc3n2)nc2cnccc21	54*	88*	-2	0.1	-5	0.5
CC(C)(CO)N=Cc1c(O)[nH]c2ccccc12	4	4	4	1	.	1
COc1ccc(OC)c(C2=Nn3c(nnc3C3CCCCC3)SC2)c1	78*	94*	-1	0.1	18	0.2
SMILES	CYP2C9 inhib	CYP2C19 inhib	Ecoli WT expand	CYP2C19 activ	tolC growth inh	CYP2C9 act
Cc1onc(-c2ccccc2)c1C(=O)NC(C)C1CCCO1 (stereo unspecified)	4	3	-6	1	-12	1
COc1ccc(OC)c(N(CC(=O)NC2CC2)S(=O)(=O)c2ccc(C)cc2)c1	80*	84*	-5	0.2	4	0.2
COc1ccccc1NC(=O)c1ccccc1SC	-284	5	1	1	-1	3.8*
CC1CN(C(=O)c2cnn3c(C(F)F)cc(-c4ccccc4)nc23)CC(C)O1 (stereo unspecified)	18	26	-3	0.7	2	0.8
CC1Cc2ccccc2N1Cc1nc2cc(C(F)(F)F)ccc2c(=O)[nH]1 (stereo unspecified)	51*	43	2	0.6	.	0.5
COC(=O)C(C)(C(=O)OC)c1ccc([N+](=O)[O-])cn1	-5	6	1	0.9	.	1
N/C(=N\S(=O)(=O)c1ccc(Cl)s1)c1ccccc1	43	97*	8	0	10	0.6
O=C(CCNC(=O)Cn1cnc2ccccc2c1=O)NCCC1=CCCCC1	26	22	-3	0.8	-1	0.7
CCOC(=O)C1=C(c2ccccc2)OC(N)=C(C#N)C1c1ccc(Cl)s1 (stereo unspecified)	22	34	-2	0.7	.	0.8
CCC(C)(C)NC(=O)C(c1cccn1C)N(C(=O)Cn1nnc2ccccc21)c1ccc(F)cc1 (stereo unspecified)	5	5	-11	1	3	0.9
O=C(Nc1ccc(C#Cc2ccccc2)cc1)C1CC1	-131	-11	-9	1.1	.	2.3*
Cc1cc(C)n(-c2ccc(Cl)c(C(=O)OCC(=O)N3CCCCC3C)n2)n1 (stereo unspecified)	43	35	.	0.7	4	0.6
CN1C(=O)c2ccccc2C(C(=O)NCC2CCCO2)C1c1c[nH]c2ccccc12 (stereo unspecified)	-22	-20	0	1.2	-12	1.2
COc1ccc(CCNC(=O)c2cnccn2)cc1	7	53*	9	0.5	-10	0.9
C=CCN(c1ccc(C(=O)N2CCN(c3ccc(F)cc3)CC2)cc1)S(C)(=O)=O	55*	44	-9	0.6	0	0.4
CC(C)n1c(SCC(=O)c2ccc3c(c2)OCCO3)nc2c1c(=O)n(C)c(=O)n2C	26	14	.	0.9	.	0.7
CCOc1ccccc1N1CCN(C(=O)c2c(C)noc2C)CC1	3	10	-2	0.9	-4	1
CCC(=O)Nc1ccc(NC(=O)CN2CCCC(C)C2)c(Cl)c1 (stereo unspecified)	6	3	16	1	8	0.9
COc1ccc(CC(=O)Nc2ccc(-c3csc(C)n3)cc2)cc1	17	22	-2	0.8	.	0.8
CN(C)c1ccc(/C=N/NC(=O)CN(c2cccc(Cl)c2)S(C)(=O)=O)cc1Br	51*	26	-14	0.7	.	0.5
Cc1cccc(C)c1NC(=O)Cn1nnc(-c2ccc(N3CCOCC3)cc2)n1	33	-10	-2	1.1	-2	0.7
CCOC(=O)Cc1csc2nc3sc(C)c(C)c3c(=O)n12	17	56*	4	0.4	-4	0.8
COc1ccnc(Oc2ccc3ccccc3c2)c1C#N	-1	47	0	0.5	.	1
COc1cc(C2C(C#N)=C(N)OC3=C2C(=O)CCC3)cc(OC)c1OC(=O)N1CCOCC1 (stereo unspecified)	9	12	2	0.9	-18	0.9
Cc1ccc(C(=O)Nc2ccc3nc(C)sc3c2)s1	87*	34	1	0.7	.	0.1
Cn1c(=O)cc(OCC(=O)N2CCC(N3CCCCC3)CC2)c2ccccc21	-17	-22	-4	1.2	-9	1.2
CCOC(=O)N1CCN(c2nc(-c3ccco3)cc(C(F)(F)F)n2)CC1	75*	42	0	0.6	8	0.2
CCN(CC)S(=O)(=O)c1ccc(NS(=O)(=O)c2ccc(F)cc2)cc1	86*	5	-2	1	.	0.1

High-throughput results as filed in PubChem.
